Data on 14 compounds can be found in ChEMBL document CHEMBL1125133, “Benzodiazepine receptor binding activity of 9-(1-phenylethyl)purines” (J Med Chem, 1990).

SMILES strings stand for the structures.

The target in assay [1] is GABA-A receptor; anion channel. Description: Inhibitory concentration against specific binding of [3H]diazepam to Benzodiazepine receptor in rat brain. The assay is classed as tissue-based.
Assay [2] is filed under the species Rattus norvegicus. Description: Percent change in conflict responding in Long-Evans rats. The class given is functional. Summed up:
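Long-Evans rats on a modified Geller–Seifter conflict schedule. Dosed by oral gavage at 25 mg/kg as a 0.5% methylcellulose suspension, with chlordiazepoxide at 20 mg/kg. Read-out is percent change in conflict responding, mean ±.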

Assay [3] deals with T1, GABA-A receptor; anion channel (Rattus norvegicus) (UniProt O09028+P15431+P18506+P18508+P19969+P20236+P23574+P23576+P28471+P28473+P30191+P62813+P63079+P63138+Q91ZM7+Q9ES14). Nature of the assay: Inhibition of [3H]-diazepam binding to rat brain GABA-A benzodiazepine receptor at 100 uM.
For assay [4], the target named is T1, GABA-A receptor; anion channel (Rattus norvegicus). Nature of the assay: Inhibition of [3H]diazepam binding to rat brain GABA-A Benzodiazepine receptor at 100 uM.

Turning to `C[C@H](c1ccccc1)n1cnc2c(N(C)C)ncnc21`, in assay [1], the IC50 (as a rule, the midpoint of a concentration-inhibition curve) came out at 100 µM.

For `C[C@@H](c1ccccc1)n1cnc2c(N(C)C)ncnc21`, in assay [2], the Change worked out at 5%.

For `CN(C)c1ncnc2c1ncn2Cc1cccc(O)c1`, the Change in assay [2] is reported as 2%.

As to `CC(=O)Oc1cccc(Cn2cnc3c(N(C)C)ncnc32)c1`, the Change in assay [2] came to 2%.

For the compound `CSc1ncnc2c1ncn2Cc1ccccc1`, the Change in assay [2] came to 13%.

`CC(c1cccc(O)c1)n1cnc2c(O)ncnc21` (racemic) showed an IC50 in assay [1] of 2.2 µM.

`CC(=O)Oc1cccc(C(C)n2cnc3c(N(C)C)ncnc32)c1` (racemic) yielded an IC50 in assay [1] of 0.38 µM.

In assay [1], `CC(c1cccc(O)c1)n1cnc2c(N(C)C)ncnc21` (racemic) came in with an IC50 of 0.48 µM. In assay [2], the Change was -7%.

Turning to `CC(c1cccc(N)c1)n1c(Br)nc2c(N(C)C)ncnc21` (racemic), in assay [1], the IC50 is 0.52 µM. Moreover, in assay [2], the Change is reported as 5%.

The compound `CSc1ncnc2c1ncn2C(C)c1cccc(OC(C)=O)c1` (racemic) displayed an IC50 in assay [1] of 1.7 µM. This lies in the single-digit micromolar range.

For `CC(c1cccc(N)c1)n1cnc2c(N(C)C)ncnc21` (racemic), the IC50 in assay [1] stood at 0.16 µM. Also, in assay [2], the Change is -22%.

Take `CSc1ncnc2c1ncn2C(C)c1cccc(O)c1` (racemic): the IC50 in assay [1] was found to be 1.2 µM.

In the case of `CC(=O)Oc1cccc(C(C)n2cnc3c(O)ncnc32)c1` (racemic), the inhibition (as a rule, the change of the read-out against control, counted positive when it falls) in assay [3] worked out at 68%.

For `CC(c1cccc(O)c1)n1cnc2c(S)ncnc21` (racemic), the inhibition in assay [4] came to 64%.
